From ChEMBL document CHEMBL1806409, “Design, synthesis and biological evaluation of novel 4-thiazolidinones containing indolin-2-one moiety as potential antitumor agent” (Eur J Med Chem, 2011)

Columns and labels:
HT-29 = test: Cytotoxicity against human HT-29 cells assessed as cell growth inhibition after 72 hrs by MTT assay; format: functional, cell-based; conditions: HT-29, 72 h
Summary of the method: (§1)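 Cancer lines grown in MEM with 10% FBS. About 4 × 10³ cells/well were seeded in MEM and incubated 24 h at 37 °C, 5% CO₂. Compounds were then added at final concentrations and exposure ran 72 h. MTT was added for 4 h at 37 °C and formazan dissolved in DMSO. Absorbance was read at 492 nm against a 630 nm reference. IC50 is the average of three determinations.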

NCI-H460 = test: Cytotoxicity against human H460 cells assessed as cell growth inhibition after 72 hrs by MTT assay; format: functional, cell-based; conditions: NCI-H460, 72 h; summary of the method: as §1
MDA-MB-231 = test: Cytotoxicity against human MDA-MB-231 cells assessed as cell growth inhibition after 72 hrs by MTT assay; format: functional, cell-based; conditions: MDA-MB-231, 72 h; summary of the method: as §1
WI-38 = test: Cytotoxicity against human WI38 cells assessed as cell growth inhibition after 72 hrs by MTT assay; format: cell-based; conditions: WI-38, 72 h
Summary of the method: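 WI-38 normal human fetal lung fibroblasts were seeded at about 4 × 10³ cells/well and held 24 h at 37 °C, 5% CO₂, then exposed to compounds for 72 h. MTT was given for 4 h at 37 °C and formazan dissolved in DMSO. A492 was read with a 630 nm reference, and IC50 was averaged from three runs.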

SMMC-7721 = test: Cytotoxicity against human SMMC7721 cells assessed as cell growth inhibition after 72 hrs by MTT assay; format: functional, cell-based; conditions: SMMC-7721, 72 h; summary of the method: as §1

| SMILES | IC50 (HT-29) [µM] | IC50 (NCI-H460) [µM] | IC50 (MDA-MB-231) [µM] | IC50 (WI-38) [µM] | IC50 (SMMC-7721) [µM] |
| --- | --- | --- | --- | --- | --- |
| CN(C)CCn1c(=O)c(=Cc2ccc3c(c2)OCO3)s/c1=C1\C(=O)Nc2cc(F)ccc21 | 1.36 | 2.81 | 2.42 |  |  |
| CCN(CC)CCCn1c(=O)c(=Cc2ccc(F)c(F)c2)s/c1=C1\C(=O)Nc2cc(F)ccc21 (mixture of isomers) | 0.028 | 1.12 | 2.9 | 4.45 | 5.33 |
| CN(C)CCn1c(=O)c(=Cc2ccc(O)cc2)s/c1=C1\C(=O)Nc2ccc(F)cc21 (mixture of isomers) | 1.48 | 1.27 | 4.2 |  |  |
| COc1ccc(OC)c(C=c2s/c(=C3\C(=O)Nc4ccccc43)n(CCN(C)C)c2=O)c1 (mixture of isomers) | 96 | 63.7 | 21 |  |  |
| CCN(CC)CCNC(=O)c1c(C)[nH]c(/C=C2\C(=O)Nc3ccc(F)cc32)c1C [SUNITINIB] | 1.3 | 2.7 | 3.7 | 8.56 | 6.47 |
| CCN(CC)CCCn1c(=O)c(=Cc2ccc3c(c2)OCO3)s/c1=C1\C(=O)Nc2ccc(Cl)cc21 (mixture of isomers) | 0.437 | 1 | 3.13 | 3.32 | 3.12 |
| CN(C)CCn1c(=O)c(=Cc2ccc(F)c(F)c2)s/c1=C1\C(=O)Nc2cc(F)ccc21 (mixture of isomers) | 12.1 | 6.4 | 25 |  |  |
| COc1ccc(OC)c(C=c2s/c(=C3\C(=O)Nc4cc(F)ccc43)n(CCN(C)C)c2=O)c1 (mixture of isomers) | 4.45 | 7.15 | 14.5 |  |  |
| CN(C)CCn1c(=O)c(=Cc2ccc(O)cc2)s/c1=C1\C(=O)Nc2cc(F)ccc21 (mixture of isomers) | 2.27 | 1.43 | 3.45 |  |  |
| CN(C)CCn1c(=O)c(=Cc2ccc(O)cc2)s/c1=C1\C(=O)Nc2ccc(Br)cc21 (mixture of isomers) | 1.92 | 1.11 | 2.52 |  |  |
| CN(C)CCn1c(=O)c(=Cc2ccc(F)cc2F)s/c1=C1\C(=O)Nc2cc(F)ccc21 (mixture of isomers) | 6.46 | 3.2 | 8.44 |  |  |
| CCN(CC)CCCn1c(=O)c(=Cc2cc(OC)c(OC)c(OC)c2)s/c1=C1\C(=O)Nc2ccc(Cl)cc21 (mixture of isomers) | > 200 | 2.99 | > 200 |  |  |
| CCN(CC)CCCn1c(=O)c(=Cc2cc(OC)c(OC)c(OC)c2)s/c1=C1\C(=O)Nc2ccccc21 (mixture of isomers) | 1.97 | 1.67 | 2.39 |  |  |
| CN(C)CCn1c(=O)c(=Cc2ccc(O)cc2)s/c1=C1\C(=O)Nc2ccccc21 (mixture of isomers) | 1.39 | 0.98 | 4.28 |  |  |
| COc1ccc(C=c2s/c(=C3\C(=O)Nc4ccc(Cl)cc43)n(CCN(C)C)c2=O)c(OC)c1 (mixture of isomers) | 1.53 | 10.6 | 3.83 |  |  |
| CCN(CC)CCCn1c(=O)c(=Cc2ccc(O)cc2)s/c1=C1\C(=O)Nc2ccc(C)cc21 (mixture of isomers) | 0.77 | 0.26 | 1.81 | 5.75 | 5.09 |
| CCN(CC)CCCn1c(=O)c(=Cc2ccc(F)cc2F)s/c1=C1\C(=O)Nc2ccccc21 (mixture of isomers) | > 200 | 5.47 | > 200 |  |  |
| CCN(CC)CCCn1c(=O)c(=Cc2ccc(F)c(F)c2)s/c1=C1\C(=O)Nc2ccc(F)cc21 (mixture of isomers) | 0.64 | 1.3 | 1.22 | 4.3 | 3.07 |
| CCN(CC)CCCn1c(=O)c(=Cc2ccccc2O)s/c1=C1\C(=O)Nc2ccc(C)cc21 (mixture of isomers) | 8.07 | 11.3 | 15.9 |  |  |

| SMILES | IC50 (HT-29) [µM] | IC50 (NCI-H460) [µM] | IC50 (MDA-MB-231) [µM] | IC50 (WI-38) [µM] | IC50 (SMMC-7721) [µM] |
| --- | --- | --- | --- | --- | --- |
| CN(C)CCn1c(=O)c(=Cc2ccc3c(c2)OCO3)s/c1=C1\C(=O)Nc2ccccc21 (mixture of isomers) | 0.7 | 0.82 | 3.23 | 1.77 | 2.74 |
| COc1ccc(C=c2s/c(=C3\C(=O)Nc4cc(F)ccc43)n(CCN(C)C)c2=O)cc1 (mixture of isomers) | 2.3 | 2.2 | 2.09 |  |  |
| CN(C)CCn1c(=O)c(=Cc2ccc(O)cc2)s/c1=C1\C(=O)Nc2ccc(Cl)cc21 (mixture of isomers) | 2.46 | 2.03 | 3.25 |  |  |
| CN(C)CCn1c(=O)c(=Cc2ccc(F)c(F)c2)s/c1=C1\C(=O)Nc2ccc(F)cc21 (mixture of isomers) | 3.09 | 44.7 | 9.48 |  |  |
| CCN(CC)CCCn1c(=O)c(=Cc2ccccc2O)s/c1=C1\C(=O)Nc2ccccc21 (mixture of isomers) | > 200 | > 200 | > 200 |  |  |
| CCN(CC)CCCn1c(=O)c(=Cc2ccc3c(c2)OCO3)s/c1=C1\C(=O)Nc2cc(F)ccc21 (mixture of isomers) | 0.19 | 1.91 | 4.13 | 8.3 | 4.02 |
| CCN(CC)CCCn1c(=O)c(=Cc2ccc(F)cc2F)s/c1=C1\C(=O)Nc2cc(F)ccc21 (mixture of isomers) | 1.52 | 2.33 | 2.1 |  |  |
| CCN(CC)CCCn1c(=O)c(=Cc2cc(OC)c(OC)c(OC)c2)s/c1=C1\C(=O)Nc2ccc(F)cc21 (mixture of isomers) | > 200 | 0.78 | > 200 | 2.02 | 2.21 |
| CCN(CC)CCCn1c(=O)c(=Cc2ccc3c(c2)OCO3)s/c1=C1\C(=O)Nc2ccccc21 (mixture of isomers) | 0.91 | 1.02 | 1.12 | 3.93 | 3.41 |
| CCN(CC)CCCn1c(=O)c(=Cc2cc(OC)c(OC)c(OC)c2)s/c1=C1\C(=O)Nc2ccc(C)cc21 (mixture of isomers) | > 200 | 2.67 | > 200 |  |  |
| Cc1ccc2c(c1)/C(=c1/sc(=Cc3ccc(O)cc3)c(=O)n1CCN(C)C)C(=O)N2 (mixture of isomers) | 2.29 | 1.77 | 1.32 |  |  |
| Cc1ccc2c(c1)/C(=c1/sc(=Cc3ccc4c(c3)OCO4)c(=O)n1CCN(C)C)C(=O)N2 | 1.03 | 4.03 | 8.1 |  |  |
| CCN(CC)CCCn1c(=O)c(=Cc2ccccc2O)s/c1=C1\C(=O)Nc2ccc(Br)cc21 (mixture of isomers) | 18.1 | 51.7 | 19.9 |  |  |
| CCN(CC)CCCn1c(=O)c(=Cc2ccc3c(c2)OCO3)s/c1=C1\C(=O)Nc2ccc(C)cc21 (mixture of isomers) | 2.11 | 1.86 | 3.1 |  |  |
| CN(C)CCN1C(=O)/C(=C/c2ccc(O)cc2)SC1=S | 59.7 | 46.1 | 84.2 |  |  |
| Cc1ccc2c(c1)/C(=c1/sc(=Cc3ccc(F)c(F)c3)c(=O)n1CCN(C)C)C(=O)N2 (mixture of isomers) | 7.43 | 59.7 | > 200 |  |  |
| CCN(CC)CCCn1c(=O)c(=Cc2cc(OC)c(OC)c(OC)c2)s/c1=C1\C(=O)Nc2cc(F)ccc21 (mixture of isomers) | > 200 | 1.41 | > 200 |  |  |
| CCN(CC)CCCn1c(=O)c(=Cc2ccc(F)cc2F)s/c1=C1\C(=O)Nc2ccc(Cl)cc21 (mixture of isomers) | > 200 | 6.1 | > 200 |  |  |
